# According to ChEMBL document CHEMBL5696442, “Discovery of type II inhibitors of TGFβ-activated kinase 1 (TAK1) and mitogen-activated protein kinase kinase kinase kinase 2 (MAP4K2)” (J Med Chem, 2015):
# Calls of active or inactive are those of the source. The calls are words filed in the database; no cut-off is given here.
# What was measured:
# [1] = biological target: T1, Receptor-interacting serine/threonine-protein kinase 4 (Homo sapiens) (UniProt P57078); experiment: Inhibition of ANKRD3 Lys1 labeling site in human A-375 cells at 0.5 uM by KiNativ Profiling analysis relative to control; format: cell-based
# T1 sequence (whole entry): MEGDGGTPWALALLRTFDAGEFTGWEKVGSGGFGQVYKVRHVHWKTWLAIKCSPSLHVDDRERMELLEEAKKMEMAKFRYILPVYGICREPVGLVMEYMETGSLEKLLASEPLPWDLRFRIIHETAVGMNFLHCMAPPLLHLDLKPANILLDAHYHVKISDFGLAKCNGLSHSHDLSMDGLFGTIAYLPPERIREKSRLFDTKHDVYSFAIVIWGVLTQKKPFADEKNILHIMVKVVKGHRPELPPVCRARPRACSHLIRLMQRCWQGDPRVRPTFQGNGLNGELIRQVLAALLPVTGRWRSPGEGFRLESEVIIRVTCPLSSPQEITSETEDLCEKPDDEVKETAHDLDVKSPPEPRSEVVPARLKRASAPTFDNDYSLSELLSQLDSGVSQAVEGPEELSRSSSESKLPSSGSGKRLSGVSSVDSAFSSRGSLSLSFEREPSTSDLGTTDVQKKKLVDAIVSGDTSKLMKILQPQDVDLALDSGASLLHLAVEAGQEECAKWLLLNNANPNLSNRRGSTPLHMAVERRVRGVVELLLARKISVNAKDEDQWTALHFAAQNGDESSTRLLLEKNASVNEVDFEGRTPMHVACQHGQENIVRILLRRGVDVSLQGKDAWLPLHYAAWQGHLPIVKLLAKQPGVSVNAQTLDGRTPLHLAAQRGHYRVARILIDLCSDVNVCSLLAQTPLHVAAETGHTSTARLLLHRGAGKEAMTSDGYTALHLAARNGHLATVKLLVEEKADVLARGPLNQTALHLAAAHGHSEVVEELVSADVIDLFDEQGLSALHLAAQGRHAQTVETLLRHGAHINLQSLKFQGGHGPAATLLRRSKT
# [2] = biological target: T2, Serine/threonine-protein kinase D3 (Homo sapiens) (UniProt O94806); experiment: Inhibition of PRKD3 (unknown origin) at 10 uM by Ambit Kinomescan binding assay
# T2 sequence (whole entry): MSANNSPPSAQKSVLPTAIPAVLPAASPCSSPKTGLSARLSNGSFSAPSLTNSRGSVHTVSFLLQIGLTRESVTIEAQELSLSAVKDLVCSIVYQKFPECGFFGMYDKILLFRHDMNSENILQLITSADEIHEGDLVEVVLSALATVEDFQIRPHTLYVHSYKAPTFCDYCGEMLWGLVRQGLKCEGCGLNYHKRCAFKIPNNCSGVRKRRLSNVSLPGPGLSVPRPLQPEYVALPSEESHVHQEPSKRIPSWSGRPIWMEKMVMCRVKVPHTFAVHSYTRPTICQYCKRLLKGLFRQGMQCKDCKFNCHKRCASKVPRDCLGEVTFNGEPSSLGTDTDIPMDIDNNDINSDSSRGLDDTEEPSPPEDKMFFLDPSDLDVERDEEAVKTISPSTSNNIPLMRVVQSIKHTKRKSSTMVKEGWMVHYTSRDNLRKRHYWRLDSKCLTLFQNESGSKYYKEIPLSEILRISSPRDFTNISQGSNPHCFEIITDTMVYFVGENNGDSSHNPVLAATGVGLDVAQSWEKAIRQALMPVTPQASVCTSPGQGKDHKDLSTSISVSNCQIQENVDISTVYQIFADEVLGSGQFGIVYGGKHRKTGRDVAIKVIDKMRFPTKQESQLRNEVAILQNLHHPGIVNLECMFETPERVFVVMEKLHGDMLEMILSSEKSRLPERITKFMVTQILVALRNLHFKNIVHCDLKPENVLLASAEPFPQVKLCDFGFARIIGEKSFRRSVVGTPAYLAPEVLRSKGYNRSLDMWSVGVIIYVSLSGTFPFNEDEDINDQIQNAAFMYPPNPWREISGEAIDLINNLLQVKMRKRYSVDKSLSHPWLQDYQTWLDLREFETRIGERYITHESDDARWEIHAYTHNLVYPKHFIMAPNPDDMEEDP
# [3] = biological target: Serine/threonine-protein kinase 35 (Homo sapiens) (UniProt Q8TDR2); experiment: Inhibition of STK35 (unknown origin) at 10 uM by Ambit Kinomescan binding assay relative to control; values are per cent of control
# Chain of Serine/threonine-protein kinase 35 (Homo sapiens) (Q8TDR2 whole entry): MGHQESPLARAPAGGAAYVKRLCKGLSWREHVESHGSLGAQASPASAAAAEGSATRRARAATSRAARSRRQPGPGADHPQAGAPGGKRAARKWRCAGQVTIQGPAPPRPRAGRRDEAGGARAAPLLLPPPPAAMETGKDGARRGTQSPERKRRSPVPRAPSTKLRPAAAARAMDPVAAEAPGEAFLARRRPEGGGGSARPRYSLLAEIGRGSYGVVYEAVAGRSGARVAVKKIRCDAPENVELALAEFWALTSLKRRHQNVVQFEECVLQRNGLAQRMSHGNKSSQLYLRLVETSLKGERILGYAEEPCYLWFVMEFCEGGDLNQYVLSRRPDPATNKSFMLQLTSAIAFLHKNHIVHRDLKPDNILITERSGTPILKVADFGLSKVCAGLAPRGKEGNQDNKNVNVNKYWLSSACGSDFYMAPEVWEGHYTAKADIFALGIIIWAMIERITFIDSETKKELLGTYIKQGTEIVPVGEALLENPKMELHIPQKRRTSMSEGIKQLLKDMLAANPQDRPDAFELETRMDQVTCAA
# [4] = biological target: Tyrosine-protein kinase receptor UFO (Homo sapiens) (UniProt P30530); experiment: Inhibition of AXL ACT labeling site in human A-375 cells at 0.5 uM by KiNativ Profiling analysis relative to control; format: cell-based
# Chain of Tyrosine-protein kinase receptor UFO (Homo sapiens) (P30530 whole entry): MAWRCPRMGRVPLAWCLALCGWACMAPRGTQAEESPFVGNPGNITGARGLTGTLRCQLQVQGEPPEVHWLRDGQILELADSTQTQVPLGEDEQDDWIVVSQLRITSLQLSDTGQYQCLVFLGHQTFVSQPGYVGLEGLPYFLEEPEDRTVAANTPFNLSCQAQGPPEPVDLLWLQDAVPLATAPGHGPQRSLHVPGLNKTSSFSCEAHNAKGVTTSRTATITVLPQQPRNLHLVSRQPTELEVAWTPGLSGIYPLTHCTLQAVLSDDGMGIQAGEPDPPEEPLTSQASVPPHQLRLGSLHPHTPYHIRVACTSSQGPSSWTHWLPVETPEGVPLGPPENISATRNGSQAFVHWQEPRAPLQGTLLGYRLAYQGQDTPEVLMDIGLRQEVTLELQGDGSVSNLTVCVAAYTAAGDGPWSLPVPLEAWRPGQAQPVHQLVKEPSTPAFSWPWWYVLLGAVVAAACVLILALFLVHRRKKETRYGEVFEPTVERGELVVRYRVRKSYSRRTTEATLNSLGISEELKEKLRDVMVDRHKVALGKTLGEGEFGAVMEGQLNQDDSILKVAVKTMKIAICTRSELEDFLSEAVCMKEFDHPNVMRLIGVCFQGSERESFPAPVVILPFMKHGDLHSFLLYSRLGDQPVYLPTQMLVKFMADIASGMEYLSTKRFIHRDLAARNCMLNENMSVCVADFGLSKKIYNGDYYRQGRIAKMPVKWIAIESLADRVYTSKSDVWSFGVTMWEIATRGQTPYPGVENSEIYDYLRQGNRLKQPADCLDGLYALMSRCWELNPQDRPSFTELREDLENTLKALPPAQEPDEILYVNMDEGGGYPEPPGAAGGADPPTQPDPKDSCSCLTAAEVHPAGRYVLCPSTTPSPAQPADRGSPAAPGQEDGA
# Outline: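 Live A375 melanoma cells were treated with compound at 5 or 0.5 μM, then lysed. Lysates were labeled with a lysine-reactive ATP or ADP-biotin probe. Read-out was the compound's protection of kinase labeling sites from probe labeling (KiNativ).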
# [5] = biological target: Rho-associated protein kinase 1 (Homo sapiens) (UniProt Q13464); experiment: Inhibition of ROCK1 in human Huh-7 cells at 1 uM by KiNativ Profiling analysis relative to control; format: cell-based
# Chain of Rho-associated protein kinase 1 (Homo sapiens) (Q13464 2-1354 limits assumed): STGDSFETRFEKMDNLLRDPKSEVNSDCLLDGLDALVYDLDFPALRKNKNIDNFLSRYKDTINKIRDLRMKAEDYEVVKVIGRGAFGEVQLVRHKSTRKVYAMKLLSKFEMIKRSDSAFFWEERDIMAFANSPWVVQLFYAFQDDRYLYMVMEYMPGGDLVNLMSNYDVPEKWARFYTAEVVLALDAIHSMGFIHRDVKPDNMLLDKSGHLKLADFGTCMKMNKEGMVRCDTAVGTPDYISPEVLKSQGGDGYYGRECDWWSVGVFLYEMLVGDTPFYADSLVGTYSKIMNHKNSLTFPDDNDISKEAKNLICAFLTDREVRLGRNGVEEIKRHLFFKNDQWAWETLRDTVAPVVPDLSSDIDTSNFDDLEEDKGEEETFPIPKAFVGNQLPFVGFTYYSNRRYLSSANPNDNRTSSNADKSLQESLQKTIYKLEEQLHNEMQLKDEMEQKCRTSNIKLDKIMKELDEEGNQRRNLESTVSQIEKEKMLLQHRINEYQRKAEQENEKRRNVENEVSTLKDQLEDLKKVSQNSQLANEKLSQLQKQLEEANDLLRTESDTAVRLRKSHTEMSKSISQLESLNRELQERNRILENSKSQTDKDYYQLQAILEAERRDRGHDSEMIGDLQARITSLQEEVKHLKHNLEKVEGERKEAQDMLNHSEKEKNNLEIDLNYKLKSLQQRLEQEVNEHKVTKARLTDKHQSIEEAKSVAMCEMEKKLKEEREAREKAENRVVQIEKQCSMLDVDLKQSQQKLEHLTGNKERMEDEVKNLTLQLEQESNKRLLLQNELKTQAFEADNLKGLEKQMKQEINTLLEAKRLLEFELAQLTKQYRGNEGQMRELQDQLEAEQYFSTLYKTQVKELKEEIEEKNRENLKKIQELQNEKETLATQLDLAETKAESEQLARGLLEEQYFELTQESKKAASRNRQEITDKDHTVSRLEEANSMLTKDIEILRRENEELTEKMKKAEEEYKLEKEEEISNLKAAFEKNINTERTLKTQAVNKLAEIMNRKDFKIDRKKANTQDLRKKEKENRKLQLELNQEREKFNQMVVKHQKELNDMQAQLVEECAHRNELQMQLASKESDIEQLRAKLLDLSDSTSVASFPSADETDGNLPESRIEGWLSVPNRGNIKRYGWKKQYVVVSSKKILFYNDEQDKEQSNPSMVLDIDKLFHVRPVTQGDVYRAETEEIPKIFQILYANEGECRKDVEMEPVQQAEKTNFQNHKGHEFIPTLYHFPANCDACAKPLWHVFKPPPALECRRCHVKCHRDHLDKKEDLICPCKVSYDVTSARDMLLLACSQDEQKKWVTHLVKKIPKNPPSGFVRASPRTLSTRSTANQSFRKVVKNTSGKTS
# [6] = biological target: T3, NUAK family SNF1-like kinase 1 (Homo sapiens) (UniProt O60285); experiment: Inhibition of NuaK1 K2 labeling site in human Huh-7 cells at 10 uM by KiNativ Profiling analysis relative to control; format: cell-based
# T3 sequence (whole entry): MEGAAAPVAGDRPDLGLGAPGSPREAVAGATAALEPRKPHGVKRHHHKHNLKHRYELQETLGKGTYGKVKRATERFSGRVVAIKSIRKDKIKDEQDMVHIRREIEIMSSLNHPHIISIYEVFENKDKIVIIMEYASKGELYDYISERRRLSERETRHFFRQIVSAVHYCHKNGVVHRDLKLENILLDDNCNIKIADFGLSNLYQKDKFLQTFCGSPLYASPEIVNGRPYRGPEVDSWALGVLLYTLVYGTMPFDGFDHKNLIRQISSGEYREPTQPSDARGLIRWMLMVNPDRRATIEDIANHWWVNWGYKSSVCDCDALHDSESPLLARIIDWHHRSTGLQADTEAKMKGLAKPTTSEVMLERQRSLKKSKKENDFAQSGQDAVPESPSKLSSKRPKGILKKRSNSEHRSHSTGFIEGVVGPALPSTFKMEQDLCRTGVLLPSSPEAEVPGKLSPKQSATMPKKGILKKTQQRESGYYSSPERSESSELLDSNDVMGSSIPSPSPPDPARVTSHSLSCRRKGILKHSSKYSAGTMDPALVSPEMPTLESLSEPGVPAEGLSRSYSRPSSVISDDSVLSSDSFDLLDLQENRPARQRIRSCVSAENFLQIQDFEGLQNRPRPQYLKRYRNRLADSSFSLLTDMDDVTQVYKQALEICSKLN
# [7] = biological target: Serine/threonine-protein kinase Nek6 (Homo sapiens) (UniProt Q9HC98); experiment: Inhibition of NEK6 Lys2 labeling site harbouring VMHRDIKPANVFITATGVVK in human Huh-7 cell lysate at 1 uM by KiNativ Profiling analysis relative to control; format: subcellular
# Chain of Serine/threonine-protein kinase Nek6 (Homo sapiens) (Q9HC98 whole entry): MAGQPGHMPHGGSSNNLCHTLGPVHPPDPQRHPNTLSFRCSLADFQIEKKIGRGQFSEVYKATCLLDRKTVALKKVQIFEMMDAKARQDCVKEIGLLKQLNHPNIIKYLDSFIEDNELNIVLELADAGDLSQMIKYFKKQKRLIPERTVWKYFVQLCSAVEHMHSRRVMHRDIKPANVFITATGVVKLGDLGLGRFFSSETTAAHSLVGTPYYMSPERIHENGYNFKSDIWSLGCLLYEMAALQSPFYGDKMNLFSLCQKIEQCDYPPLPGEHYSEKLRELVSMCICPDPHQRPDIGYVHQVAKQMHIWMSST
smiles,measurement,setting,value
CCN1CCN(Cc2ccc(NC(=O)c3ccc(C)c(/C=C/c4cnc5[nH]ccc5c4OC)c3)cc2C(F)(F)F)CC1,inhibition,[1],23.7%
CCN1CCN(Cc2ccc(NC(=O)c3ccc(C)c(Oc4ccnc5[nH]ccc45)c3)cc2C(F)(F)F)CC1,inhibition,[2],inactive
same,residual activity,[3],3%
same,inhibition,[4],2.3%
same,inhibition,[5],-5.5%
same,inhibition,[6],35.4%
CNc1cc(Oc2cc(C(=O)Nc3cc(N4CCN(C)CC4)cc(C(F)(F)F)c3)ccc2C)ncn1,inhibition,[7],19.4%
